According to ChEMBL document CHEMBL4689842, “EUbOPEN Chemogenomics Library wave 1” (2021):

System: U2OS
Assay: Multiplex assay against U2OS
Type: toxicity, cell-based
Details: human
Outline: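 Cells were classed with CellPathfinder machine-learning gating, first as Hoechst high-intensity objects or normal cells, then (normal cells) as healthy, pyknosed or fragmented nuclei, and finally (pyknosed cells) as mitotic or apoptotic. Staining of live cells at seeding used Hoechst33342, BioTracker Green Microtubule Cytoskeleton Dye, MitoTracker Red and Annexin V Alexa Fluor 680, with imaging on a CQ1 microscope at 37°C and 5% CO2 after compound addition. Tubulin, mitochondrial-mass and membrane-permeability phenotypes are per cents of healthy-nucleus cells.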

[1] = 12 h, 1 µM, compound concentration 1 uM, replicate 1
[2] = 12 h, 1 µM, compound concentration 1 uM, replicate 2
[3] = 12 h, 10 µM, compound concentration 10 uM, replicate 1
[4] = 12 h, 10 µM, compound concentration 10 uM, replicate 2
[5] = 24 h, 1 µM, compound concentration 1 uM, replicate 1
[6] = 24 h, 1 µM, compound concentration 1 uM, replicate 2
[7] = 24 h, 10 µM, compound concentration 10 uM, replicate 1
[8] = 24 h, 10 µM, compound concentration 10 uM, replicate 2
[9] = 48 h, 1 µM, compound concentration 1 uM, replicate 1
[10] = 48 h, 1 µM, compound concentration 1 uM, replicate 2
[11] = 48 h, 10 µM, compound concentration 10 uM, replicate 1
[12] = 48 h, 10 µM, compound concentration 10 uM, replicate 2

## O=C(Cc1ccc(-c2ccc(OCCN3CCOCC3)cc2)cn1)NCc1ccccc1 [TIRBANIBULIN]
[1]
  Population Apoptotic (%): 52%
  Population Fragmented Nuclei (%): 10%
  Population Healthy Nuclei (%): 76%
  Population Hoechst High Intensity Objects (%): 7%
  Population Membrane Permeable-Phenotype (%): 8%
  Population Mitochondria Different-Phenotype (%): 20%
  Population Mitotic Cells (%): 47%
  Population Normal (%): 92%
  Population Pyknosed Nuclei (%): 12%
  Population Tubulin-Different-Phenotype (%): 19%
  Total Cell Count: 172
[2]
  Population Apoptotic (%): 0%
  Population Fragmented Nuclei (%): 5%
  Population Healthy Nuclei (%): 90%
  Population Hoechst High Intensity Objects (%): 12%
  Population Membrane Permeable-Phenotype (%): 9%
  Population Mitochondria Different-Phenotype (%): 21%
  Population Mitotic Cells (%): 100%
  Population Normal (%): 87%
  Population Pyknosed Nuclei (%): 4%
  Population Tubulin-Different-Phenotype (%): 12%
  Total Cell Count: 108
[3]
  Population Apoptotic (%): 21%
  Population Fragmented Nuclei (%): 10%
  Population Healthy Nuclei (%): 72%
  Population Hoechst High Intensity Objects (%): 10%
  Population Membrane Permeable-Phenotype (%): 8%
  Population Mitochondria Different-Phenotype (%): 16%
  Population Mitotic Cells (%): 78%
  Population Normal (%): 89%
  Population Pyknosed Nuclei (%): 16%
  Population Tubulin-Different-Phenotype (%): 10%
  Total Cell Count: 169
[4]
  Population Apoptotic (%): 50%
  Population Fragmented Nuclei (%): 13%
  Population Healthy Nuclei (%): 78%
  Population Membrane Permeable-Phenotype (%): 4%
  Population Mitochondria Different-Phenotype (%): 19%
  Population Mitotic Cells (%): 50%
  Population Pyknosed Nuclei (%): 7%
  Population Tubulin-Different-Phenotype (%): 12%
  Total Cell Count: 81
[5]
  Population Apoptotic (%): 34%
  Population Fragmented Nuclei (%): 20%
  Population Healthy Nuclei (%): 50%
  Population Hoechst High Intensity Objects (%): 8%
  Population Membrane Permeable-Phenotype (%): 9%
  Population Mitochondria Different-Phenotype (%): 35%
  Population Mitotic Cells (%): 65%
  Population Normal (%): 91%
  Population Pyknosed Nuclei (%): 29%
  Population Tubulin-Different-Phenotype (%): 21%
  Total Cell Count: 227
[6]
  Population Apoptotic (%): 61%
  Population Fragmented Nuclei (%): 16%
  Population Healthy Nuclei (%): 66%
  Population Hoechst High Intensity Objects (%): 9%
  Population Membrane Permeable-Phenotype (%): 6%
  Population Mitochondria Different-Phenotype (%): 44%
  Population Mitotic Cells (%): 38%
  Population Normal (%): 90%
  Population Pyknosed Nuclei (%): 17%
  Population Tubulin-Different-Phenotype (%): 10%
  Total Cell Count: 155
[7]
  Population Apoptotic (%): 34%
  Population Fragmented Nuclei (%): 15%
  Population Healthy Nuclei (%): 64%
  Population Hoechst High Intensity Objects (%): 8%
  Population Membrane Permeable-Phenotype (%): 8%
  Population Mitochondria Different-Phenotype (%): 46%
  Population Mitotic Cells (%): 65%
  Population Normal (%): 91%
  Population Pyknosed Nuclei (%): 20%
  Population Tubulin-Different-Phenotype (%): 11%
  Total Cell Count: 160
[8]
  Population Apoptotic (%): 66%
  Population Fragmented Nuclei (%): 19%
  Population Healthy Nuclei (%): 57%
  Population Hoechst High Intensity Objects (%): 10%
  Population Membrane Permeable-Phenotype (%): 10%
  Population Mitochondria Different-Phenotype (%): 40%
  Population Mitotic Cells (%): 33%
  Population Normal (%): 89%
  Population Pyknosed Nuclei (%): 23%
  Population Tubulin-Different-Phenotype (%): 13%
  Total Cell Count: 82
[9]
  Population Apoptotic (%): 67%
  Population Fragmented Nuclei (%): 24%
  Population Healthy Nuclei (%): 40%
  Population Hoechst High Intensity Objects (%): 9%
  Population Membrane Permeable-Phenotype (%): 7%
  Population Mitochondria Different-Phenotype (%): 39%
  Population Mitotic Cells (%): 32%
  Population Normal (%): 90%
  Population Pyknosed Nuclei (%): 35%
  Population Tubulin-Different-Phenotype (%): 25%
  Total Cell Count: 340
[10]
  Population Apoptotic (%): 75%
  Population Fragmented Nuclei (%): 22%
  Population Healthy Nuclei (%): 45%
  Population Hoechst High Intensity Objects (%): 11%
  Population Membrane Permeable-Phenotype (%): 29%
  Population Mitochondria Different-Phenotype (%): 64%
  Population Mitotic Cells (%): 25%
  Population Normal (%): 88%
  Population Pyknosed Nuclei (%): 32%
  Population Tubulin-Different-Phenotype (%): 35%
  Total Cell Count: 239
[11]
  Population Apoptotic (%): 64%
  Population Fragmented Nuclei (%): 24%
  Population Healthy Nuclei (%): 32%
  Population Hoechst High Intensity Objects (%): 10%
  Population Membrane Permeable-Phenotype (%): 15%
  Population Mitochondria Different-Phenotype (%): 63%
  Population Mitotic Cells (%): 35%
  Population Normal (%): 89%
  Population Pyknosed Nuclei (%): 43%
  Population Tubulin-Different-Phenotype (%): 22%
  Total Cell Count: 174
[12]
  Population Apoptotic (%): 70%
  Population Fragmented Nuclei (%): 23%
  Population Healthy Nuclei (%): 45%
  Population Hoechst High Intensity Objects (%): 11%
  Population Membrane Permeable-Phenotype (%): 44%
  Population Mitochondria Different-Phenotype (%): 68%
  Population Mitotic Cells (%): 29%
  Population Normal (%): 88%
  Population Pyknosed Nuclei (%): 30%
  Population Tubulin-Different-Phenotype (%): 36%
  Total Cell Count: 85

## Cn1nc(C(F)(F)F)cc1-c1cnc(N2CCc3cc(S(=O)(=O)Nc4c(F)cc(Cl)cc4F)cc(N4CCCC4=O)c32)nc1 [TP-020]
[1]
  Population Apoptotic (%): 27%
  Population Fragmented Nuclei (%): 4%
  Population Healthy Nuclei (%): 88%
  Population Hoechst High Intensity Objects (%): 4%
  Population Membrane Permeable-Phenotype (%): 17%
  Population Mitochondria Different-Phenotype (%): 18%
  Population Mitotic Cells (%): 72%
  Population Normal (%): 95%
  Population Pyknosed Nuclei (%): 6%
  Population Tubulin-Different-Phenotype (%): 10%
  Total Cell Count: 139
[2]
  Population Apoptotic (%): 0%
  Population Fragmented Nuclei (%): 14%
  Population Healthy Nuclei (%): 79%
  Population Hoechst High Intensity Objects (%): 15%
  Population Membrane Permeable-Phenotype (%): 15%
  Population Mitochondria Different-Phenotype (%): 15%
  Population Mitotic Cells (%): 100%
  Population Normal (%): 84%
  Population Pyknosed Nuclei (%): 5%
  Population Tubulin-Different-Phenotype (%): 15%
  Total Cell Count: 134
[3]
  Population Apoptotic (%): 50%
  Population Fragmented Nuclei (%): 3%
  Population Healthy Nuclei (%): 93%
  Population Hoechst High Intensity Objects (%): 4%
  Population Membrane Permeable-Phenotype (%): 11%
  Population Mitochondria Different-Phenotype (%): 23%
  Population Mitotic Cells (%): 50%
  Population Normal (%): 95%
  Population Pyknosed Nuclei (%): 3%
  Population Tubulin-Different-Phenotype (%): 22%
  Total Cell Count: 196
[4]
  Population Apoptotic (%): 16%
  Population Fragmented Nuclei (%): 8%
  Population Healthy Nuclei (%): 81%
  Population Hoechst High Intensity Objects (%): 5%
  Population Membrane Permeable-Phenotype (%): 10%
  Population Mitochondria Different-Phenotype (%): 31%
  Population Mitotic Cells (%): 83%
  Population Normal (%): 94%
  Population Pyknosed Nuclei (%): 9%
  Population Tubulin-Different-Phenotype (%): 26%
  Total Cell Count: 133
[5]
  Population Apoptotic (%): 20%
  Population Fragmented Nuclei (%): 2%
  Population Healthy Nuclei (%): 90%
  Population Hoechst High Intensity Objects (%): 2%
  Population Membrane Permeable-Phenotype (%): 12%
  Population Mitochondria Different-Phenotype (%): 10%
  Population Mitotic Cells (%): 80%
  Population Normal (%): 97%
  Population Pyknosed Nuclei (%): 7%
  Population Tubulin-Different-Phenotype (%): 16%
  Total Cell Count: 196
[6]
  Population Apoptotic (%): 42%
  Population Fragmented Nuclei (%): 12%
  Population Healthy Nuclei (%): 81%
  Population Hoechst High Intensity Objects (%): 5%
  Population Membrane Permeable-Phenotype (%): 13%
  Population Mitochondria Different-Phenotype (%): 23%
  Population Mitotic Cells (%): 57%
  Population Normal (%): 94%
  Population Pyknosed Nuclei (%): 5%
  Population Tubulin-Different-Phenotype (%): 11%
  Total Cell Count: 163
[7]
  Population Apoptotic (%): 9%
  Population Fragmented Nuclei (%): 3%
  Population Healthy Nuclei (%): 91%
  Population Hoechst High Intensity Objects (%): 1%
  Population Membrane Permeable-Phenotype (%): 6%
  Population Mitochondria Different-Phenotype (%): 19%
  Population Mitotic Cells (%): 90%
  Population Normal (%): 98%
  Population Tubulin-Different-Phenotype (%): 29%
  Total Cell Count: 268
[8]
  Population Apoptotic (%): 50%
  Population Fragmented Nuclei (%): 6%
  Population Healthy Nuclei (%): 88%
  Population Hoechst High Intensity Objects (%): 7%
  Population Membrane Permeable-Phenotype (%): 9%
  Population Mitochondria Different-Phenotype (%): 45%
  Population Mitotic Cells (%): 50%
  Population Normal (%): 92%
  Population Pyknosed Nuclei (%): 5%
  Population Tubulin-Different-Phenotype (%): 25%
  Total Cell Count: 175
